Test results from ChEMBL document CHEMBL1143595, “Synthesis and activity of substituted anthraquinones against a human filarial parasite, Brugia malayi” (2005).

Legend:
[1] = tested on: Brugia malayi; experiment: Antifilarial activity against Brugia malayi (female) at 5 ppm in the first 5 days (100% mortality); type: functional; details: 120 h
[2] = tested on: Brugia malayi; experiment: Antifilarial activity against Brugia malayi (female) at 5 ppm in the first 5 days (100% mortality); NM=No Mortality; type: functional, organism-based
[3] = tested on: Brugia malayi; experiment: Compound causing 100% mortality of Brugia malayi female adult worms at 6.25 ppm concentration; type: functional
Outline: (§1)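 Dose-response on adult female B. malayi in RPMI 1640 with penicillin/streptomycin. Concentrations ranged from 50 to 3.12 ppm, with compounds delivered in DMSO; solvent controls received 2% DMSO. Movement and mortality were monitored daily. Read-out was days to 100% worm mortality at each concentration.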

[4] = tested on: Brugia malayi; experiment: Compound causing 100% mortality of Brugia malayi female adult worms at 50 ppm concentration; type: functional; outline: as §1
[5] = tested on: Brugia malayi; experiment: Compound causing 100% mortality of Brugia malayi female adult worms at 12.5 ppm concentration; type: functional; outline: as §1
[6] = tested on: Brugia malayi; experiment: Compound causing 100% mortality of Brugia malayi female adult worms at 3.125 ppm concentration; type: functional; outline: as §1
[7] = tested on: Brugia malayi; experiment: Compound causing 100% mortality of Brugia malayi female adult worms at 25 ppm concentration; type: functional; outline: as §1
[8] = tested on: Brugia malayi; experiment: Antifilarial activity against Brugia malayi (male) at 5 ppm in the first 5 days (100% mortality); type: functional; details: 120 h
[9] = tested on: Brugia malayi; experiment: Compound causing 100% mortality of Brugia malayi female adult worms at 3.125 ppm concentration; no mortality; type: functional, organism-based; outline: as §1
[10] = tested on: Brugia malayi; experiment: Antifilarial activity of anthraquinone against Brugia malayi (female) at 5 ppm in the first 5 days (100% mortality); type: functional; details: 120 h

**Q.** How did the mortality at 5 ppm [1] turn out when `O=C1c2ccccc2C(=O)c2c1ccc(O)c2O` [ATHRAQUINONES A] was run?
**A.** The mortality at 5 ppm was 5%.

**Q.** With `O=C1c2ccccc2C(=O)c2c(O)ccc(O)c21` [QUINIZARIN] as the compound, how does the mortality at 5 ppm [1] read?
**A.** Its mortality at 5 ppm is 10%.

**Q.** With `O=C1c2cccc(O)c2C(=O)c2c(O)ccc(O)c21` as the compound, how does the mortality at 5 ppm [1] read?
**A.** Its mortality at 5 ppm is 9%.

**Q.** With `O=C1c2cc(O)cc(O)c2C(=O)c2cccc(O)c21` as the compound, how does the mortality at 5 ppm [1] read?
**A.** The mortality at 5 ppm was 7%.

**Q.** With `COc1cc2c(c(C)c1OC)C(=O)c1c(O)cccc1C2=O` as the compound, how does the mortality at 5 ppm [1] read?
**A.** The mortality at 5 ppm was 9%.

**Q.** With `O=C1c2ccccc2C(=O)c2c(O)cc(O)cc21` as the compound, how does the Mortality [2] read?
**A.** Its Mortality is “No mortality”.

**Q.** Which results are given for `O=C1c2ccccc2C(=O)c2c1cc(O)c(O)c2O`?
**A.** Mortality [3]: 5 days; Mortality [4]: 2 days; mortality at 5 ppm [1]: 5%; Mortality [5]: 4 days; Mortality [6]: 5 days; Mortality [7]: 4 days

**Q.** For `O=C1c2cccc(O)c2C(=O)c2c1ccc(O)c2O`, which mortality at 5 ppm [1] is on record?
**A.** Its mortality at 5 ppm is 14%.

**Q.** `COc1c(C)cc2c(c1OC)C(=O)c1ccccc1C2=O` was tested. Which mortality at 5 ppm [1] did it give?
**A.** The mortality at 5 ppm was 11%.

**Q.** What does the source list for `CCCSc1ccc2[nH]c(NC(=O)OC)nc2c1` [ALBENDAZOLE]?
**A.** mortality at 5 ppm [8]: 9%; mortality at 5 ppm [1]: 16%

**Q.** For `COc1cccc2c1C(=O)c1c(cc(C)c(OC)c1O)C2=O`, which mortality at 5 ppm [1] is on record?
**A.** The mortality at 5 ppm was 7%.

**Q.** What does the source list for `COc1c(C)cc2c(c1O)C(=O)c1c(O)cccc1C2=O`?
**A.** Mortality [3]: 8 days; Mortality [4]: 1 days; Mortality [5]: 4 days; Mortality [9]: no mortality; Mortality [7]: 2 days; Mortality [2]: No mortality

**Q.** Which mortality at 5 ppm [8] does the source give for `Cc1cc2c(c(O)c1O)C(=O)c1ccccc1C2=O` here?
**A.** Its mortality at 5 ppm is 6%.

**Q.** And the Mortality [3]?
**A.** Its Mortality is 5 days.

**Q.** What about the Mortality [4] of the same compound?
**A.** The Mortality was 1 days.

**Q.** What about the mortality at 5 ppm [1] of the same compound?
**A.** The mortality at 5 ppm was 5%.

**Q.** What about the Mortality [5] of the same compound?
**A.** The Mortality was 4 days.

**Q.** And the Mortality [6]?
**A.** Its Mortality is 6 days.

**Q.** What about the Mortality [7] of the same compound?
**A.** Its Mortality is 3 days.

**Q.** How did the mortality at 5 ppm [1] turn out when `O=C1c2cc(O)c(O)cc2C(=O)c2c(O)cccc21` was run?
**A.** Its mortality at 5 ppm is 5%.

**Q.** Which results are given for `O=C1c2cc(O)c(O)c(O)c2C(=O)c2cccc(O)c21`?
**A.** mortality at 5 ppm [8]: 6%; mortality at 5 ppm [1]: 5%

**Q.** For `O=C1c2ccc(O)c(O)c2C(=O)c2cccc(O)c21`, which mortality at 5 ppm [1] is on record?
**A.** The mortality at 5 ppm was 9%.

**Q.** Which results are given for `Cc1cc2c(c(O)c1O)C(=O)c1c(O)cccc1C2=O`?
**A.** mortality at 5 ppm [8]: 5%; Mortality [3]: 5 days; Mortality [4]: 2 days; mortality at 5 ppm [1]: 5%; Mortality [5]: 4 days; Mortality [9]: no mortality; Mortality [7]: 3 days

**Q.** `Cc1c(O)c(O)cc2c1C(=O)c1c(O)cccc1C2=O` was tested. Which mortality at 5 ppm [8] did it give?
**A.** The mortality at 5 ppm was 5%.

**Q.** And the mortality at 5 ppm [1]?
**A.** Its mortality at 5 ppm is 3%.

**Q.** With `Cc1c(O)c(O)cc2c1C(=O)c1ccccc1C2=O` as the compound, how does the mortality at 5 ppm [10] read?
**A.** Its mortality at 5 ppm is 7%.

**Q.** With `COc1c(C)cc2c(c1O)C(=O)c1ccccc1C2=O` as the compound, how does the Mortality [2] read?
**A.** The Mortality was “No mortality”.
